Experimental data: ChEMBL document CHEMBL3425426, “Discovery of DS-1558: A Potent and Orally Bioavailable GPR40 Agonist” (ACS Med Chem Lett, 2015)
The source made the active and inactive calls. No cut-off for these calls is given here.

Assays:
[1] = molecular target: Free fatty acid receptor 1 (Homo sapiens, UniProt O14842); test: Agonist activity at human GPR40 expressed in CHO cells assessed as calcium flux by FLIPR assay; assay type: functional, cell-based
[2] = system: Liver microsome; test: Drug metabolism in human liver microsomes assessed as 2-methylbenzaldehyde formation at 500 uM incubated for 1 hr in presence of GSH and NADPH and by LC-MS/MS based GSH trapping assay; assay type: ADME
[3] = system: Rattus norvegicus; test: Reduction in glucose excursion in ZDF rat at 10 mg/kg, po dosed 30 mins before glucose challenge by OGTT method; assay type: functional, organism-based; design: dose 10 mg/kg
Procedure, shortened: (§1)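 Male Zucker diabetic fatty rats, 9 weeks old, n = 6 per group. Oral dose given 30 min before an oral glucose challenge of 2 g/kg. Plasma glucose and plasma insulin were followed over time after the challenge. Values are reported as mean ± standard error.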

[4] = system: Rattus norvegicus; test: Increase in plasma insulin level in ZDF rat at 10 mg/kg, po dosed 30 mins before glucose challenge by OGTT method; assay type: functional, organism-based; design: dose 10 mg/kg; procedure, shortened: as §1
[5] = species on record: Homo sapiens; test: Selectivity for human GPR40 over central GABAB1A receptor (unknown origin)
[6] = species on record: Homo sapiens; test: Selectivity for human GPR40 over IL1 receptor (unknown origin)
[7] = species on record: Homo sapiens; test: Selectivity for human GPR40 over thyroid receptor receptor (unknown origin)
[8] = species on record: Homo sapiens; test: Selectivity for human GPR40 over muscarinic M2 receptor (unknown origin)
[9] = species on record: Homo sapiens; test: Selectivity for human GPR40 over sigma-1 receptor (unknown origin)
[10] = species on record: Homo sapiens; test: Selectivity for human GPR40 over adrenergic beta2 receptor (unknown origin)
[11] = species on record: Homo sapiens; test: Selectivity for human GPR40 over adrenergic alpha1D receptor (unknown origin)
[12] = species on record: Mus musculus; test: Induction of glucose-stimulated insulin secretion in wild type mouse pancreatic islets; assay type: functional
[13] = species on record: Homo sapiens; test: Selectivity for human GPR40 over KATP channel (unknown origin)
[14] = species on record: Homo sapiens; test: Selectivity for human GPR40 over calcium channel L-type dihydropyridine binding site (unknown origin)
[15] = species on record: Homo sapiens; test: Selectivity for human GPR40 over central GABAA receptor muscimol binding site (unknown origin)
[16] = species on record: Homo sapiens; test: Selectivity for human GPR40 over androgen receptor (unknown origin)
[17] = species on record: Homo sapiens; test: Selectivity for human GPR40 over NMDA receptor glycine binding site (unknown origin)
[18] = species on record: Homo sapiens; test: Selectivity for human GPR40 over P2Y receptor (unknown origin)
[19] = system: Rattus norvegicus; test: Reduction in glucose excursion in ZDF rat at 0.1 mg/kg, po dosed 30 mins before glucose challenge by OGTT method; assay type: functional, organism-based; design: dose 0.1 mg/kg; procedure, shortened: as §1
[20] = species on record: Homo sapiens; test: Selectivity for human GPR40 over GCR (unknown origin)
[21] = species on record: Homo sapiens; test: Selectivity for human GPR40 over PAF receptor (unknown origin)
[22] = species on record: Homo sapiens; test: Selectivity for human GPR40 over CysLT1 receptor (unknown origin)
[23] = species on record: Homo sapiens; test: Selectivity for human GPR40 over dopamine D4.2 receptor (unknown origin)
[24] = species on record: Homo sapiens; test: Selectivity for human GPR40 over dopamine D1 receptor (unknown origin)
[25] = species on record: Homo sapiens; test: Selectivity for human GPR40 over dopamine D3 receptor (unknown origin)
[26] = species on record: Homo sapiens; test: Selectivity for human GPR40 over endothelin ETB receptor (unknown origin)
[27] = species on record: Homo sapiens; test: Selectivity for human GPR40 over adrenergic alpha2A receptor (unknown origin)
[28] = species on record: Homo sapiens; test: Selectivity for human GPR40 over SERT (unknown origin)
[29] = species on record: Homo sapiens; test: Selectivity for human GPR40 over neuropeptide YY1 receptor (unknown origin)
[30] = species on record: Homo sapiens; test: Selectivity for human GPR40 over nAchR alpha1 bungarotoxin binding site (unknown origin)
[31] = species on record: Homo sapiens; test: Selectivity for human GPR40 over central imidazoline I2 receptor (unknown origin)
[32] = species on record: Homo sapiens; test: Selectivity for human GPR40 over 5HT1A receptor (unknown origin)
[33] = species on record: Homo sapiens; test: Selectivity for human GPR40 over NET (unknown origin)
[34] = species on record: Homo sapiens; test: Selectivity for human GPR40 over adenosine A1 receptor (unknown origin)
[35] = molecular target: T1, Peroxisome proliferator-activated receptor gamma (Homo sapiens) (UniProt P37231); test: Agonist activity at PPARgamma (unknown origin) up to 100 uM
T1 sequence (whole entry): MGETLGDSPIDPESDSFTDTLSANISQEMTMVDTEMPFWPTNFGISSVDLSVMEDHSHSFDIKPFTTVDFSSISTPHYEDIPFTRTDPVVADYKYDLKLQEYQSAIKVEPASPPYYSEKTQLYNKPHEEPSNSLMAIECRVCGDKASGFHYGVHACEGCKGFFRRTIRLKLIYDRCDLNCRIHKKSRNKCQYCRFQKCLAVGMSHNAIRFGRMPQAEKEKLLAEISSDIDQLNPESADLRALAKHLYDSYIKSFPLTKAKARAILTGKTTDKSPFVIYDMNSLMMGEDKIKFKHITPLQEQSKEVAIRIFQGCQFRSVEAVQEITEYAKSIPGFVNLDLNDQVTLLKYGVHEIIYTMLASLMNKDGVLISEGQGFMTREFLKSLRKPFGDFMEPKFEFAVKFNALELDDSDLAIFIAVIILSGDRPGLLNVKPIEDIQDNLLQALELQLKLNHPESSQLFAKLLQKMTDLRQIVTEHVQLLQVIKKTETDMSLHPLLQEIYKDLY

[36] = species on record: Homo sapiens; test: Selectivity for human GPR40 over mu opioid receptor (unknown origin)
[37] = species on record: Homo sapiens; test: Selectivity for human GPR40 over human ERG channel
[38] = species on record: Homo sapiens; test: Selectivity for human GPR40 over delta opioid receptor (unknown origin)
[39] = species on record: Homo sapiens; test: Selectivity for human GPR40 over adenosine A2A receptor (unknown origin)
[40] = species on record: Homo sapiens; test: Selectivity for human GPR40 over muscarinic M1 receptor (unknown origin)
[41] = species on record: Homo sapiens; test: Selectivity for human GPR40 over histamine H2 receptor (unknown origin)
[42] = species on record: Homo sapiens; test: Selectivity for human GPR40 over kappa opioid receptor (unknown origin)
[43] = species on record: Homo sapiens; test: Selectivity for human GPR40 over ERalpha (unknown origin)
[44] = species on record: Homo sapiens; test: Selectivity for human GPR40 over DAT (unknown origin)
[45] = species on record: Homo sapiens; test: Selectivity for human GPR40 over sodium channel site 2 (unknown origin)
[46] = species on record: Homo sapiens; test: Selectivity for human GPR40 over calcium channel L-type benzothiazepine binding site (unknown origin)
[47] = species on record: Homo sapiens; test: Selectivity for human GPR40 over dopamine D2S receptor (unknown origin)
[48] = species on record: Homo sapiens; test: Selectivity for human GPR40 over bradykinin B1 receptor (unknown origin)
[49] = species on record: Homo sapiens; test: Selectivity for human GPR40 over bradykinin B2 receptor (unknown origin)
[50] = species on record: Homo sapiens; test: Selectivity for human GPR40 over P2X receptor (unknown origin)
[51] = species on record: Homo sapiens; test: Selectivity for human GPR40 over EGF receptor (unknown origin)
[52] = species on record: Homo sapiens; test: Selectivity for human GPR40 over kainate receptor (unknown origin)
[53] = species on record: Homo sapiens; test: Selectivity for human GPR40 over histamine H1 receptor (unknown origin)
[54] = species on record: Homo sapiens; test: Selectivity for human GPR40 over endothelin ETA receptor (unknown origin)
[55] = species on record: Homo sapiens; test: Selectivity for human GPR40 over histamine H3 receptor (unknown origin)
[56] = species on record: Homo sapiens; test: Selectivity for human GPR40 over neuropeptide YY2 receptor (unknown origin)
[57] = species on record: Homo sapiens; test: Selectivity for human GPR40 over 5HT3 receptor (unknown origin)
[58] = species on record: Homo sapiens; test: Selectivity for human GPR40 over GABA transporter (unknown origin)
[59] = species on record: Homo sapiens; test: Selectivity for human GPR40 over adrenergic alpha1B receptor (unknown origin)
[60] = species on record: Homo sapiens; test: Selectivity for human GPR40 over GPR103 (unknown origin)
[61] = species on record: Homo sapiens; test: Selectivity for human GPR40 over NK1 receptor (unknown origin)
[62] = species on record: Homo sapiens; test: Selectivity for human GPR40 over phorbol ester receptor (unknown origin)
[63] = system: Rattus norvegicus; test: Increase in plasma insulin level in ZDF rat at 0.1 mg/kg, po dosed 30 mins before glucose challenge by OGTT method; assay type: functional, organism-based; design: dose 0.1 mg/kg; procedure, shortened: as §1
[64] = species on record: Mus musculus; test: Induction of glucose-stimulated insulin secretion in GPR40 knock out mouse pancreatic islets; assay type: functional
[65] = species on record: Homo sapiens; test: Selectivity for human GPR40 over sigma-2 receptor (unknown origin)
[66] = species on record: Homo sapiens; test: Selectivity for human GPR40 over rolipram binding receptor (unknown origin)
[67] = species on record: Homo sapiens; test: Selectivity for human GPR40 over adrenergic beta1 receptor (unknown origin)
[68] = species on record: Homo sapiens; test: Selectivity for human GPR40 over adrenergic alpha1A receptor (unknown origin)
[69] = species on record: Homo sapiens; test: Selectivity for human GPR40 over NMDA receptor phencyclidine binding site (unknown origin)
[70] = species on record: Homo sapiens; test: Selectivity for human GPR40 over nAchR (unknown origin)
[71] = species on record: Homo sapiens; test: Selectivity for human GPR40 over EP4 receptor (unknown origin)
[72] = system: Rattus norvegicus; test: Reduction in glucose excursion in ZDF rat at 0.03 mg/kg, po dosed 30 mins before glucose challenge by OGTT method; assay type: functional, organism-based; design: dose 0.03 mg/kg; procedure, shortened: as §1
[73] = species on record: Homo sapiens; test: Selectivity for human GPR40 over central GABAA receptor flunitrazepam binding site (unknown origin)
[74] = species on record: Homo sapiens; test: Selectivity for human GPR40 over MT1 receptor (unknown origin)
[75] = species on record: Homo sapiens; test: Selectivity for human GPR40 over muscarinic M3 receptor (unknown origin)
[76] = species on record: Homo sapiens; test: Selectivity for human GPR40 over adenosine A3 receptor (unknown origin)

Sequence of Free fatty acid receptor 1 (O14842 whole entry): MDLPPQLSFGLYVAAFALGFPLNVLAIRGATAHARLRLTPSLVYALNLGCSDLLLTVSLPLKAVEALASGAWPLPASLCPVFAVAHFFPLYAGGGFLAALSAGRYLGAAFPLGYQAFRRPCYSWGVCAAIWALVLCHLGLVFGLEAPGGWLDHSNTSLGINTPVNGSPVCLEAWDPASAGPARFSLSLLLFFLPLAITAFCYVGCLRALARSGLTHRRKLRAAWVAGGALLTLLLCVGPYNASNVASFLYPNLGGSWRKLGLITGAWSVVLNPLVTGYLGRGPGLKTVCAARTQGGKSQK

SMILES: CCO[C@@H](CC(=O)O)c1ccc(O[C@H]2CCc3c2cccc3C(F)(F)F)cc1
- EC50 [1]: 19 nM

SMILES: CCOC(CC(=O)O)c1ccc(OCc2ccccc2C)cc1 (racemic)
- Drug metabolism [2]: metabolite_detected

SMILES: CCO[C@@H](CC(=O)O)c1ccc(O[C@@H]2CCc3ccccc32)cc1
- EC50 [1]: 31 nM

SMILES: CCO[C@@H](CC(=O)O)c1ccc(O[C@@H]2CCc3c(Cl)cccc32)cc1
- EC50 [1]: 5 nM

SMILES: CCO[C@@H](CC(=O)O)c1ccc(O[C@@H]2CCc3c(C)cccc32)cc1
- EC50 [1]: 29 nM

SMILES: N[C@@H](CC(=O)N1CCn2c(nnc2C(F)(F)F)C1)Cc1cc(F)c(F)cc1F
- Activity [3]: Active
- Activity [4]: Active

SMILES: CCO[C@@H](CC(=O)O)c1ccc(O[C@@H]2CCc3c2cccc3C(F)(F)F)cc1
- Selectivity ratio [5]: > 100
- Selectivity ratio [6]: > 100
- Selectivity ratio [7]: > 100
- Selectivity ratio [8]: > 100
- Selectivity ratio [9]: > 100
- Selectivity ratio [10]: > 100
- Selectivity ratio [11]: > 100
- Activity [12]: Active
- Selectivity ratio [13]: > 100
- Selectivity ratio [14]: > 100
- Selectivity ratio [15]: > 100
- Selectivity ratio [16]: > 100
- EC50 [1]: 3.7 nM
- Selectivity ratio [17]: > 100
- Selectivity ratio [18]: > 100
- Activity [19]: Active
- Selectivity ratio [20]: > 100
- Selectivity ratio [21]: > 100
- Selectivity ratio [22]: > 100
- Selectivity ratio [23]: > 100
- Selectivity ratio [24]: > 100
- Selectivity ratio [25]: > 100
- Selectivity ratio [26]: > 100
- Selectivity ratio [27]: > 100
- Selectivity ratio [28]: > 100
- Selectivity ratio [29]: > 100
- Selectivity ratio [30]: > 100
- Selectivity ratio [31]: > 100
- Selectivity ratio [32]: > 100
- Selectivity ratio [33]: > 100
- Selectivity ratio [34]: > 100
- Activity [35]: inactive
- Selectivity ratio [36]: > 100
- Selectivity ratio [37]: > 100
- Selectivity ratio [38]: > 100
- Selectivity ratio [39]: > 100
- Selectivity ratio [40]: > 100
- Selectivity ratio [41]: > 100
- Selectivity ratio [42]: > 100
- Selectivity ratio [43]: > 100
- Selectivity ratio [44]: > 100
- Selectivity ratio [45]: > 100
- Selectivity ratio [46]: > 100
- Selectivity ratio [47]: > 100
- Selectivity ratio [48]: > 100
- Selectivity ratio [49]: > 100
- Selectivity ratio [50]: > 100
- Selectivity ratio [51]: > 100
- Selectivity ratio [52]: > 100
- Selectivity ratio [53]: > 100
- Selectivity ratio [54]: > 100
- Selectivity ratio [55]: > 100
- Selectivity ratio [56]: > 100
- Selectivity ratio [57]: > 100
- Selectivity ratio [58]: > 100
- Selectivity ratio [59]: > 100
- Selectivity ratio [60]: > 100
- Selectivity ratio [61]: > 100
- Selectivity ratio [62]: > 100
- Activity [63]: Active
- Activity [64]: inactive
- Selectivity ratio [65]: > 100
- Selectivity ratio [66]: > 100
- Selectivity ratio [67]: > 100
- Selectivity ratio [68]: > 100
- Selectivity ratio [69]: > 100
- Selectivity ratio [70]: > 100
- Selectivity ratio [71]: > 100
- Activity [72]: Active
- Selectivity ratio [73]: > 100
- Selectivity ratio [74]: > 100
- Selectivity ratio [75]: > 100
- Selectivity ratio [76]: > 100

SMILES: CCO[C@H](CC(=O)O)c1ccc(O[C@@H]2CCc3c2cccc3C(F)(F)F)cc1
- EC50 [1]: 330 nM

SMILES: CCO[C@H](CC(=O)O)c1ccc(OCc2ccc(Cl)c(Cl)c2)cc1
- EC50 [1]: 360 nM
